According to PMC9162962 (European Journal of Medicinal Chemistry, 2022):

Assays:
SARS-CoV-2 M^pro [1] = biological target: T1, SARS-CoV-2 M^pro (Severe acute respiratory syndrome coronavirus 2, UniProt P0DTD1); experiment: Mass spectrometry; assay type: binding; settings: 2 μM protease, 15 μM compound, on ice 3 h
In short: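 Mpro–test compound mixture kept on ice for 3 h, then run on a quadrupole-TOF LC-MS/MS system. Raw mass signal deconvoluted to total intact protein mass to detect adduct formation. Protein was recombinant, E. coli-expressed.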

SARS-CoV-2 M^pro [2] = biological target: T1, SARS-CoV-2 M^pro; experiment: Enzymatic reversibility assay; assay type: biochemical; settings: 10 μM Mpro, 100 μM compound, 180 min
In short: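 Recombinant Mpro (10 μM), E. coli-expressed, held with 100 μM test compound for 180 min, then split into four portions given different numbers of ultrafiltration rounds. Retained protease diluted to 0.5 μM final; activity measured; triplicates averaged.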

SARS-CoV-2 M^pro [3] = biological target: T1, SARS-CoV-2 M^pro; assay type: biochemical
MDCK cells = settings: MTT
Vero cells = settings: MTT
SARS-CoV-2 = settings: lungs and nose of SARS-CoV-2 infected mice; cited from earlier work

With `NC(=S)N/N=C/c1ccc(-c2ccc(C(=O)O)c(O)c2)o1` [F8–B6, (E)-4-(5-((2-carbamothioylhydrazono)methyl)furan-2-yl)-2-hydroxybenzoic acid] the “Covalent binding by LC-MS/MS” value (SARS-CoV-2 M^pro [1]) was “covalently bonded”, the “Reversibility of inhibition after ultrafiltration” value (SARS-CoV-2 M^pro [2]) was “reversible inhibitor” and the “Mechanism of inhibition (overall, kinetic and mass spectrometry studies)” value (SARS-CoV-2 M^pro [3]) was “reversible covalent inhibitor”. For the same compound, the “Type of inhibition from Lineweaver-Burk plot” value (SARS-CoV-2 M^pro [3]; enzymatic kinetic assay, 3 h preincubation, varied substrate) was “non-competitive inhibitor” and the “Effect of prolonged incubation on inhibition” value (SARS-CoV-2 M^pro [3]; incubation 5, 30, 180 min (Fig. S3A-C)) was “time-dependent increase of inhibition activity”.
For `NC(=S)N/N=C/c1ccc(Cc2ccccc2)o1` [F8–B22, (E)-2-((5-benzylfuran-2-yl)methylene)hydrazine-1-carbothioamide], the “Cytotoxicity in MDCK cells” value (MDCK cells) was “low cytotoxicity”, the “Cytotoxicity in Vero cells” value (Vero cells) was “low cytotoxicity” and the “Potency relative to initial compound F8” value (SARS-CoV-2 M^pro [3]; ratio of IC50 values) was 13 fold.
For `Cc1ccc(NC(=O)c2ccc(CN3CCN(C)CC3)cc2)cc1Nc1nc(-c2cccnc2)cs1` [Masitinib], the “Effect on coronavirus replication in infected mice” value (SARS-CoV-2) is listed as “block the replication of coronavirus in the lungs and nose”.
